What was measured:
Mus musculus [1] = test: Neurotoxicity in mouse assessed as inability to maintain equilibrium on rotarod at 30 mg/kg, ip after 0.5 hrs by rotarod test; format: toxicity, organism-based; set-up: dose 30 mg/kg, route intraperitoneal; details: in vivo
Method in brief: (§1)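 Drug given ip to mice as a suspension in 0.5% methylcellulose. At the stated time after dosing, each mouse was placed on a 1 inch knurled rod turning at 6 rpm. Neurotoxicity = inability to stay balanced at least 1 min in each of three trials. Scored as animals toxic/animals tested in small groups.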

Mus musculus [2] = test: Neurotoxicity in mouse assessed as inability to maintain equilibrium on rotarod at 300 mg/kg, ip after 0.5 hrs by rotarod test; format: toxicity, organism-based; set-up: dose 300 mg/kg, route intraperitoneal; details: in vivo; method in brief: as §1
Mus musculus [3] = test: Neurotoxicity in mouse assessed as inability to maintain equilibrium on rotarod at 30 mg/kg, ip after 4 hrs by rotarod test; format: toxicity, organism-based; set-up: dose 30 mg/kg, route intraperitoneal; details: in vivo; method in brief: as §1
Mus musculus [4] = test: Neurotoxicity in mouse assessed as inability to maintain equilibrium on rotarod at 100 mg/kg, ip after 4 hrs by rotarod test; format: toxicity, organism-based; set-up: dose 100 mg/kg, route intraperitoneal; details: in vivo; method in brief: as §1
Mus musculus [5] = test: Neurotoxicity in mouse assessed as inability to maintain equilibrium on rotarod at 300 mg/kg, ip after 4 hrs by rotarod test; format: toxicity, organism-based; set-up: dose 300 mg/kg, route intraperitoneal; details: in vivo; method in brief: as §1
[6] = Neurotoxicity in ip dosed mouse assessed as inability to maintain equilibrium on rotarod by rotarod test; format: toxicity, organism-based; details: in vivo
Method in brief: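 Mice dosed ip with a suspension in 0.5% methylcellulose, then placed on a 1 inch knurled plastic rod rotating at 6 rpm. Toxicity = failure to keep equilibrium for at least 1 min in each of three trials.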

[7] = Neurotoxicity in po dosed rat assessed as neurological deficit […]; format: toxicity, organism-based; details: in vivo
Method in brief: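 Rats dosed orally with a suspension in 0.5% methylcellulose. Neurological deficit judged by ataxia and loss of placing response and muscle tone.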

Mus musculus [8] = test: Anticonvulsant activity in ip dosed mouse assessed as protection against maximal electric shock-induced seizures; format: functional; details: Mus musculus, ip; read-out: ED50
Rattus norvegicus [9] = test: Anticonvulsant activity in po dosed rat assessed as protection against maximal electric shock-induced seizures; format: functional
Mus musculus [10] = organism: Mus musculus; test: Protective index, ratio of TD50 for neurotoxicity in mouse to ED50 for inhibition of maximal electroshock-induced seizures in mouse; format: functional
Rattus norvegicus [11] = organism: Rattus norvegicus; test: Protective index, ratio of TD50 for neurotoxicity in rat to ED50 for inhibition of maximal electroshock-induced seizures in rat; format: functional
Rattus norvegicus [12] = test: Neurotoxicity in rat assessed as neurological deficit at 30 mg/kg, po after 0.25 hrs […]; format: toxicity, organism-based; set-up: dose 30 mg/kg, route oral; details: in vivo
Method in brief: (§2)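 Rats given the compound, suspended in 0.5% methylcellulose, by the stated route and dose. Neurological deficit was recorded at the listed times as ataxia and loss of placing response and muscle tone. Reported as number of rats showing toxicity/number tested.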

Rattus norvegicus [13] = test: Neurotoxicity in rat assessed as neurological deficit at 30 mg/kg, po after 0.5 hrs […]; format: toxicity, organism-based; set-up: dose 30 mg/kg, route oral; details: in vivo; method in brief: as §2
Rattus norvegicus [14] = test: Neurotoxicity in rat assessed as neurological deficit at 30 mg/kg, po after 1 hr […]; format: toxicity, organism-based; set-up: dose 30 mg/kg, route oral; details: in vivo; method in brief: as §2
Rattus norvegicus [15] = test: Neurotoxicity in rat assessed as neurological deficit at 30 mg/kg, po after 2 hrs […]; format: toxicity, organism-based; set-up: dose 30 mg/kg, route oral; details: in vivo; method in brief: as §2
Rattus norvegicus [16] = test: Neurotoxicity in rat assessed as neurological deficit at 30 mg/kg, po after 4 hrs by rotarod test; format: toxicity, organism-based; set-up: dose 30 mg/kg, route oral; details: in vivo; method in brief: as §2
Rattus norvegicus [17] = test: Neurotoxicity in rat assessed as neurological deficit at 62.5 mg/kg, po after 0.25 hrs; format: toxicity, organism-based; set-up: dose 62.5 mg/kg, route oral; details: in vivo
Method in brief: (§3)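 Rats dosed orally with test agent suspended in 0.5% methylcellulose and observed for up to 24 h (time-to-peak-effect design). Neurological deficit was scored as ataxia with loss of placing response and muscle tone. Two rats per dose per time point; results given as number toxic/number tested.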

Rattus norvegicus [18] = test: Neurotoxicity in rat assessed as neurological deficit at 62.5 mg/kg, po after 0.5 hrs; format: toxicity, organism-based; set-up: dose 62.5 mg/kg, route oral; details: in vivo; method in brief: as §3
Rattus norvegicus [19] = test: Neurotoxicity in rat assessed as neurological deficit at 62.5 mg/kg, po after 1 hr; format: toxicity, organism-based; set-up: dose 62.5 mg/kg, route oral; details: in vivo; method in brief: as §3
Rattus norvegicus [20] = test: Neurotoxicity in rat assessed as neurological deficit at 62.5 mg/kg, po after 2 hrs; format: toxicity, organism-based; set-up: dose 62.5 mg/kg, route oral; details: in vivo; method in brief: as §3
Rattus norvegicus [21] = test: Neurotoxicity in rat assessed as neurological deficit at 62.5 mg/kg, po after 4 hrs; format: toxicity, organism-based; set-up: dose 62.5 mg/kg, route oral; details: in vivo; method in brief: as §3
Rattus norvegicus [22] = test: Neurotoxicity in rat assessed as neurological deficit at 62.5 mg/kg, po after 6 hrs; format: toxicity, organism-based; set-up: dose 62.5 mg/kg, route oral; details: in vivo; method in brief: as §3
Rattus norvegicus [23] = test: Neurotoxicity in rat assessed as neurological deficit at 62.5 mg/kg, po after 8 hrs; format: toxicity, organism-based; set-up: dose 62.5 mg/kg, route oral; details: in vivo; method in brief: as §3
Rattus norvegicus [24] = test: Neurotoxicity in rat assessed as neurological deficit at 62.5 mg/kg, po after 24 hrs; format: toxicity, organism-based; set-up: dose 62.5 mg/kg, route oral; details: in vivo; method in brief: as §3
Rattus norvegicus [25] = test: Neurotoxicity in rat assessed as neurological deficit at 125 mg/kg, po after 0.25 hrs; format: toxicity, organism-based; set-up: dose 125 mg/kg, route oral; details: in vivo; method in brief: as §2
Rattus norvegicus [26] = test: Neurotoxicity in rat assessed as neurological deficit at 125 mg/kg, po after 0.5 hrs; format: toxicity, organism-based; set-up: dose 125 mg/kg, route oral; details: in vivo; method in brief: as §2
Rattus norvegicus [27] = test: Neurotoxicity in rat assessed as neurological deficit at 125 mg/kg, po after 1 hr; format: toxicity, organism-based; set-up: dose 125 mg/kg, route oral; details: in vivo; method in brief: as §2

Structure (SMILES): Cc1cccc(C)c1OCC(=O)NC1CCCCC1O.Cl (racemic; 1)
- Activity (Mus musculus [1]): Non-toxic
- Activity (Mus musculus [2]): Toxic
- Activity (Mus musculus [3]): Non-toxic
- Activity (Mus musculus [4]): Non-toxic
- Activity (Mus musculus [5]): Non-toxic
- TD50 [6]: 106 mg/kg
- TD50 [7]: > 500 mg/kg
- ED50 (Mus musculus [8]): 43 mg/kg
- ED50 (Rattus norvegicus [9]): 23.6 mg/kg
- Ratio TD50/ED50 (Mus musculus [10]): 2.475
- Ratio TD50/ED50 (Rattus norvegicus [11]): >21.218
- Activity (Rattus norvegicus [12]): Non-toxic
- Activity (Rattus norvegicus [13]): Non-toxic
- Activity (Rattus norvegicus [14]): Non-toxic
- Activity (Rattus norvegicus [15]): Non-toxic
- Activity (Rattus norvegicus [16]): Non-toxic
- Activity (Rattus norvegicus [17]): Non-toxic
- Activity (Rattus norvegicus [18]): Non-toxic
- Activity (Rattus norvegicus [19]): Non-toxic
- Activity (Rattus norvegicus [20]): Non-toxic
- Activity (Rattus norvegicus [21]): Non-toxic
- Activity (Rattus norvegicus [22]): Non-toxic
- Activity (Rattus norvegicus [23]): Non-toxic
- Activity (Rattus norvegicus [24]): Non-toxic
- Activity (Rattus norvegicus [25]): Non-toxic
- Activity (Rattus norvegicus [26]): Non-toxic
- Activity (Rattus norvegicus [27]): Non-toxic
